Each structure is given as a SMILES string. Active and inactive are the calls of the source. The rule behind the calls is not given here.

Series [1] can be described thus: Acute toxicity in po dosed rat. Format: organism-based. The note with it: in vivo.
In series [2] the test system is Rattus norvegicus. As to the kind of experiment: In-vivo inhibition of MAO in rat assessed as 5-hydroxytryptamine level in brain at 20 mg/kg/day, po administered for 1 week measured post last dose by HPLC method (reference value: 0.211 +/- 0.03 ng/mg). Format: functional.
Series [3] deals with T1, Amine oxidase [flavin-containing] A (Rattus norvegicus, UniProt P21396).
T1 sequence (P21396 whole entry): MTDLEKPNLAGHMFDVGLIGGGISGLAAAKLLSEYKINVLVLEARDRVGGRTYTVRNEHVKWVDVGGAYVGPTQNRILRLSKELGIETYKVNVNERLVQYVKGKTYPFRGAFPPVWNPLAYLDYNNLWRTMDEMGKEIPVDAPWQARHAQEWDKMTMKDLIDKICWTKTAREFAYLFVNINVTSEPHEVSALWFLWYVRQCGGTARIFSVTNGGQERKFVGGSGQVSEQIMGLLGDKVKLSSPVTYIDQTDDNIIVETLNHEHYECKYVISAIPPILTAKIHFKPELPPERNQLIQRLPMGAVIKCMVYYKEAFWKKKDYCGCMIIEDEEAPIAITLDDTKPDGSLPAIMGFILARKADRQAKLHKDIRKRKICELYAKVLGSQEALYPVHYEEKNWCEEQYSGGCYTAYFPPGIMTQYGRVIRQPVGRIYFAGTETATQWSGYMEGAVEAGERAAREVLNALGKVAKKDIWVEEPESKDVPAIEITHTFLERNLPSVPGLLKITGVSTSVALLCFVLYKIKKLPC
Nature of the series: Inhibition of rat MAOA using 5-hydroxytryptamine as substrate pretreated for 1200 secs followed by substrate addition and measured after 3600 secs.

Series [4] has as its target T2, Amine oxidase [flavin-containing] B (Rattus norvegicus, UniProt P19643).
T2 sequence (P19643 whole entry): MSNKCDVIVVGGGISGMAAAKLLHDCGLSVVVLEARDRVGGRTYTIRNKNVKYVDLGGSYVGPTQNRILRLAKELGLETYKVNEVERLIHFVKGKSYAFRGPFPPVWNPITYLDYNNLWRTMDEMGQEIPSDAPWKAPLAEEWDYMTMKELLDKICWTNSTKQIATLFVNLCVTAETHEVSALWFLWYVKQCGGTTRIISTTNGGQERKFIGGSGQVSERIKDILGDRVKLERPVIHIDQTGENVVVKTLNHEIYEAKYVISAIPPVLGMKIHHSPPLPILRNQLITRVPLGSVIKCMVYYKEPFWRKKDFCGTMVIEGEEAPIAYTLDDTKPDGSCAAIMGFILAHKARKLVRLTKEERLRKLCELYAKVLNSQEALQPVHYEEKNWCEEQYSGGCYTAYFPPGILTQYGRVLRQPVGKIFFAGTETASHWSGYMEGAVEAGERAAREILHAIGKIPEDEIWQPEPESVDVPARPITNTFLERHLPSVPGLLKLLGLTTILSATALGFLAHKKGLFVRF
Nature of the series: Inhibition of rat MAOB using benzylamine as substrate pretreated for 1200 secs followed by substrate addition and measured after 3600 secs. An outline of the steps:
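Enzyme: liver mitochondrial MAO prepared by sucrose differential centrifugation and held in 100 mmol/L K-phosphate pH 7.9. Inhibitor pre-incubated with enzyme 1200 s at 37 °C, 5% CO2. Benzylamine was added (final 2 mmol/L; MAO final 0.15 mg/mL) and reacted 3600 s. Stopped with 10% perchloric acid. Benzaldehyde extracted into cyclohexane and read at A240. DMSO blank.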

In series [5] the test system is Rattus norvegicus. Nature of the series: In-vivo inhibition of MAO in rat assessed as norepinephrine level in brain at 20 mg/kg/day, po administered for 1 week measured post last dose by HPLC method (reference value: 1.438 +/- 0.054 ng/mg). Format: functional.
Series [6] relates to Rattus norvegicus. As to the kind of experiment: In-vivo inhibition of MAO in rat assessed as dopamine level in brain at 20 mg/kg/day, po administered for 1 week measured post last dose by HPLC method (reference value: 0.459 +/- 0.07 ng/mg). Format: functional.
Series [7] relates to Rattus norvegicus. As to the kind of experiment: In-vivo inhibition of MAO in rat assessed as 5-hydroxytryptamine level in plasma at 20 mg/kg/day, po administered for 1 week measured post last dose by HPLC method (reference value: 67.4 +/- 5.9 ng/ml). Format: functional.
For series [8], the system named is Rattus norvegicus. Nature of the series: In-vivo inhibition of MAO in rat assessed as norepinephrine level in plasma at 20 mg/kg/day, po administered for 1 week measured post last dose by HPLC method (reference value: 200 +/- 13.2 ng/ml). Format: functional.
Series [9] relates to Rattus norvegicus. Nature of the series: In-vivo inhibition of MAO in rat assessed as dopamine level in plasma at 20 mg/kg/day, po administered for 1 week measured post last dose by HPLC method (reference value: 121.3 +/- 10.1 ng/ml). Format: functional.
Series [10] deals with Rattus norvegicus. As to the kind of experiment: In-vivo inhibition of MAOA in rat plasma at 20 mg/kg/day, po administered for 1 week measured post last dose. Format: functional, organism-based.
The subject of series [11] is Rattus norvegicus. Nature of the series: In-vivo inhibition of MAOA in rat brain at 20 mg/kg/day, po administered for 1 week measured post last dose. Format: functional, organism-based.
The test system of series [12] is Rattus norvegicus. As to the kind of experiment: In-vivo inhibition of MAOB in rat plasma at 20 mg/kg/day, po administered for 1 week measured post last dose. Format: functional, organism-based.
Series [13] deals with Rattus norvegicus. As to the kind of experiment: In-vivo inhibition of MAOB in rat brain at 20 mg/kg/day, po administered for 1 week measured post last dose. Format: functional, organism-based.

Usually LD50 stands for the dose expected to kill half of the subjects tested. Molecule `NCCNC(=O)c1ccc(Cl)cn1` [LAZABEMIDE] returned an LD50 in series [1] of 1000 to 2000 mg/kg.

Broadly, the IC50 is the concentration at which inhibition is half-maximal. Take `O=C(NCO)c1ccc(Cl)cc1`: the Activity was determined as 0.545 ng/mg in the series with Rattus norvegicus [2]; 2.64 ng/mg in the series on Rattus norvegicus [5]; 0.832 ng/mg in the series with Rattus norvegicus [6]; 123.2 ng/mL with Rattus norvegicus [7]; 436.9 ng/mL with Rattus norvegicus [8]; 231.1 ng/mL in the series with Rattus norvegicus [9]. Besides, the half-inhibitory concentration (IC50) came out at 7.49 µM in series [3] and 1440 µM in series [4]. The LD50 in [1] was found to be 3000 mg/kg. For the same molecule, the inhibition entry in the series with Rattus norvegicus [10] and in the series on Rattus norvegicus [11] was “Active” in each case.

In the case of `O=C(NCCO)c1ccc(Cl)cn1`, the Activity in the series with Rattus norvegicus [2] worked out at 0.515 ng/mg; with Rattus norvegicus [5], 4.99 ng/mg; in the series on Rattus norvegicus [6], 0.768 ng/mg; with Rattus norvegicus [7] it was 116.4 ng/mL; in the series with Rattus norvegicus [8] it was 628.3 ng/mL; in the series with Rattus norvegicus [9], 211.6 ng/mL. This molecule also gave a median lethal dose (LD50) in [1] of 3060 mg/kg. The inhibition result in the series on Rattus norvegicus [12] and in the series with Rattus norvegicus [13] was “Active” in each case.

On to `O=C(NCCBr)c1ccc(Cl)cc1`, for which the results for the IC50 in series [3] and in [4] were 26.8 µM and 895 µM, respectively.

With `O=C(NCO)c1ccc(Cl)cn1`, the Activity with Rattus norvegicus [2] is 0.469 ng/mg; in the series with Rattus norvegicus [5], 4.12 ng/mg; in the series with Rattus norvegicus [6], 0.667 ng/mg; with Rattus norvegicus [7] it was 100.6 ng/mL; with Rattus norvegicus [8], 569.2 ng/mL; in the series on Rattus norvegicus [9], 201.3 ng/mL. In series [1], this molecule registered a 50% lethal dose (LD50) of 3000 mg/kg. For the same molecule, the inhibition result in the series with Rattus norvegicus [12] and with Rattus norvegicus [13] was “Active” each time.

In the case of `O=C(NCCN1CCOCC1)c1ccc(Cl)cc1` [MOCLOBEMIDE], the IC50 in [4] amounted to 783 µM.

In the case of `O=C(NCCBr)c1ccc(Cl)cn1`, the IC50 in series [3] amounted to 790 µM; in [4], 24.8 µM.

Turning to `O=C(NCCO)c1ccc(Cl)cc1`, the Activity was 0.753 ng/mg with Rattus norvegicus [2]; 3.73 ng/mg in the series on Rattus norvegicus [5]; 1.51 ng/mg in the series on Rattus norvegicus [6]; 214.8 ng/mL in the series on Rattus norvegicus [7]; 452.7 ng/mL with Rattus norvegicus [8]; 379.4 ng/mL in the series on Rattus norvegicus [9]. The LD50 in [1] is 3090 mg/kg. The inhibition entry in the series on Rattus norvegicus [10] and in the series on Rattus norvegicus [11] was “Active” throughout.

Turning to `NCCNC(=O)c1ccc(Cl)cc1`, the Activity in the series on Rattus norvegicus [2] turned out to be 0.613 ng/mg; with Rattus norvegicus [5], 3.13 ng/mg; in the series with Rattus norvegicus [6], 1.21 ng/mg; with Rattus norvegicus [7] it was 150.4 ng/mL; in the series with Rattus norvegicus [8], 440.4 ng/mL; in the series on Rattus norvegicus [9], 307.5 ng/mL. The molecule further returned an LD50 in series [1] of 2810 mg/kg. The inhibition result in the series with Rattus norvegicus [10] and with Rattus norvegicus [11] was “Active” throughout.

`NCCCNC(=O)c1ccc(Cl)cc1`: the IC50 in series [3] is 24.5 µM; in [4] it was 1610 µM.

Source of the values: ChEMBL document CHEMBL4229548, “Design, synthesis and biological evaluation of lazabemide derivatives as inhibitors of monoamine oxidase” (Bioorg Med Chem, 2018).
